Calls of active or inactive are those of the source. The rule behind the calls is not given here.

Experimental findings from ChEMBL document CHEMBL4041462, “Rice Bran Protein as a Potent Source of Antimelanogenic Peptides with Tyrosinase Inhibitory Activity” (J Nat Prod, 2016) are described below.

In one data set the target is Mushroom tyrosinase (Agaricus bisporus, UniProt O42713+Q00024+C7FF04+C7FF05). Kind of data set: Inhibition of mushroom tyrosinase monophenolase activity using L-tyrosine as substrate. The procedure, abridged: (§1)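 Monophenolase: 2.0 mM L-tyrosine (stock, 100 μL) in 0.1 M phosphate buffer pH 6.5 with peptide or water was preincubated 10 min at 30 °C. Mushroom tyrosinase (1320 units/mL stock) was added and absorbance at 475 nm monitored at 30 °C. Lag time was taken by extrapolating the linear dopachrome rise to the x-axis. Residual activity = (1/lag with inhibitor)/(1/lag with water) × 100. IC50 was read manually from curves. Triplicate.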

In data set [1] the target is T1, Mushroom tyrosinase (Agaricus bisporus) (UniProt O42713+Q00024+C7FF04+C7FF05). Kind of data set: Inhibition of mushroom tyrosinase diphenolase activity at 100 to 500 uM using L-DOPA as substrate. The procedure, abridged: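 Diphenolase: 2.0 mM L-dopa (stock, 100 μL) was mixed with 0.1 M phosphate buffer pH 6.5 and peptide or water, then preincubated 10 min at 30 °C. Mushroom tyrosinase (1320 units/mL stock) was added and dopachrome followed at 475 nm, 30 °C. Residual activity = rate (ΔA475/min) with inhibitor ÷ rate with water × 100. IC50 was estimated manually from inhibition curves. Performed three times.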

For data set [2], the target named is T2, Tyrosinase (Mus musculus) (UniProt P11344).
T2 sequence (whole entry): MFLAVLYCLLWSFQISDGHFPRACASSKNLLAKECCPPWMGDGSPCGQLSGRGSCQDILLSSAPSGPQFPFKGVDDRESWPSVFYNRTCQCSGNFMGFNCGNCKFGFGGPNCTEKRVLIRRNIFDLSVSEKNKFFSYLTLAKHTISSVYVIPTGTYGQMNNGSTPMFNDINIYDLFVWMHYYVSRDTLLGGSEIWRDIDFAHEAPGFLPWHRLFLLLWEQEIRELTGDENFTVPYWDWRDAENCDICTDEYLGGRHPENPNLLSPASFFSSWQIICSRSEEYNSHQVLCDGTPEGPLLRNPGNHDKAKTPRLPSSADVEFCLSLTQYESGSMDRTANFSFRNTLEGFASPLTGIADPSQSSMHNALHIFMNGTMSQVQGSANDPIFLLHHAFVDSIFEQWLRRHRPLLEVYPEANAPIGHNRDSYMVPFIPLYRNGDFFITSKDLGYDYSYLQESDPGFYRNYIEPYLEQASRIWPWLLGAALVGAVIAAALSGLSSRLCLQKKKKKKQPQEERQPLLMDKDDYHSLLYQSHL
Kind of data set: Inhibition of tyrosinase in mouse B16 cells assessed as reduction in melanin production at 500 uM after 3 days relative to control. The format is cell-based. In a few lines:
(§2)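 Melanin content: B16 mouse melanoma cells were seeded at 1.5 × 10^4 cells/well and incubated 24 h. They were then exposed for 3 days to 125, 250 or 500 μM peptide in 5% FBS medium. Cells were harvested with 0.25% trypsin/1 mM EDTA, washed in PBS and lysed in 1 M NaOH, 1 h at 60 °C. Absorbance was read at 420 nm. Matched DMSO without peptide served as background.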

In a further data set the test system is B16. Kind of data set: Cytotoxicity against mouse B16 cells assessed as reduction in cell viability at 125 to 500 uM after 3 days by WST1/MTT assay. The format is cell-based. To be noted: b16, 72 h. The procedure, abridged: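 B16 mouse melanoma cells were grown in Eagle's MEM with Earle's salts, 5% or 10% FBS and 1% penicillin–streptomycin, 37 °C, 5% CO2. They were seeded at 1.0 × 10^3 cells/well and left 24 h. Medium was then replaced with 5% FBS medium containing peptide at 125, 250 or 500 μM. After 3 days, viability was read by WST-1. Matched DMSO without peptide served as background. Three independent experiments; mean ± SD.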

Data set [3] has as its target T1, Mushroom tyrosinase (Agaricus bisporus). Kind of data set: Inhibition of mushroom tyrosinase monophenolase activity at 100 to 500 uM using L-tyrosine as substrate. In a few lines: as §1
In data set [4] the target is T2, Tyrosinase (Mus musculus). Kind of data set: Inhibition of tyrosinase in mouse B16 cells assessed as reduction in melanin production at 125 to 500 uM after 3 days. The format is cell-based. The procedure, abridged:
as §2

Consider H-LQPSHY-OH, for which the IC50 at Mushroom tyrosinase is 156 µM. The inhibition result in data set [1] was “inactive”. Also, the inhibition in data set [2] was above 50%. Also, the Activity entry in the data set on B16 is reported as “Non-Toxic”.
As for H-HPTSEVY-OH, in data set [3], the inhibition result was “Active”. The inhibition result in data set [1] and in data set [4] was “inactive” throughout. Besides, the Activity result with B16 is on record as “Non-Toxic”.
H-HGGEGGRPY-OH: the inhibition result in data set [3] is “Active”. Also, the inhibition entry in data set [1] and in data set [4] was “inactive” each time. Moreover, the Activity result in the data set on B16 is on record as “Non-Toxic”.
As to H-DTVHGQW-OH, the inhibition entry in data set [3] and in data set [1] was “inactive” throughout.
In the case of H-WEEEPEDER-OH, the inhibition entry in data set [3] and in data set [1] was “inactive” each time.
In the case of H-WEAGQDQR-OH, the inhibition entry in data set [3] and in data set [1] was “inactive” in each case.
Regarding `OC[C@H]1O[C@@H](Oc2ccc(O)cc2)[C@H](O)[C@@H](O)[C@@H]1O`, in data set [2], the inhibition entry was “Active”.
